Calls of active or inactive are those of the source. The calls are words filed in the database; no cut-off is given here. Square brackets hold non-standard residues; d marks the D form. Peptide text beside a SMILES is read from it. * marks the point of attachment. ξ: configuration not given here. Dnp = O=[N+]([O-])c1ccc(*)c([N+](=O)[O-])c1; ξDab = NCCC(N)C(=O)O
How the values were obtained:
[1] = target: T1, Botulinum neurotoxin type A (Clostridium botulinum, UniProt P0DPI0); experiment: Inhibition of protease activity of Clostridium botulinum BoNT/A using SNAP-25 as substrate by FRET analysis
T1 sequence (P0DPI0 2-448 limits assumed): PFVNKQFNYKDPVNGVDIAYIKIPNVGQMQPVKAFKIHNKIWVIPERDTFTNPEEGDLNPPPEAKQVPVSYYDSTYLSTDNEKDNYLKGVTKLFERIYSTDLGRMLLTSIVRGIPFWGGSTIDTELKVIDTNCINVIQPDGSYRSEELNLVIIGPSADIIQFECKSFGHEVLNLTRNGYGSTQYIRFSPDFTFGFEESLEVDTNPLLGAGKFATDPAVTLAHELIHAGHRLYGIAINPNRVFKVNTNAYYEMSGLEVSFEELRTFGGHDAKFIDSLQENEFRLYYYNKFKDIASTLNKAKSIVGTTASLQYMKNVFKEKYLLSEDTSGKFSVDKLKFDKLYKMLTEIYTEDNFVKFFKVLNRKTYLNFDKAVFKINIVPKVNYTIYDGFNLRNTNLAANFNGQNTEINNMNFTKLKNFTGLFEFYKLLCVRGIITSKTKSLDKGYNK

[2] = target: T2, Botulinum neurotoxin type E (Clostridium botulinum) (UniProt Q00496); experiment: Inhibition of Clostridium botulinum BoNT/E light chain-mediated SNAP-25 cleavage assessed as reduction in residual activity using SNAP-Etide as substrate at 100 uM after 15 mins by micro plate reader method
T2 sequence (whole entry): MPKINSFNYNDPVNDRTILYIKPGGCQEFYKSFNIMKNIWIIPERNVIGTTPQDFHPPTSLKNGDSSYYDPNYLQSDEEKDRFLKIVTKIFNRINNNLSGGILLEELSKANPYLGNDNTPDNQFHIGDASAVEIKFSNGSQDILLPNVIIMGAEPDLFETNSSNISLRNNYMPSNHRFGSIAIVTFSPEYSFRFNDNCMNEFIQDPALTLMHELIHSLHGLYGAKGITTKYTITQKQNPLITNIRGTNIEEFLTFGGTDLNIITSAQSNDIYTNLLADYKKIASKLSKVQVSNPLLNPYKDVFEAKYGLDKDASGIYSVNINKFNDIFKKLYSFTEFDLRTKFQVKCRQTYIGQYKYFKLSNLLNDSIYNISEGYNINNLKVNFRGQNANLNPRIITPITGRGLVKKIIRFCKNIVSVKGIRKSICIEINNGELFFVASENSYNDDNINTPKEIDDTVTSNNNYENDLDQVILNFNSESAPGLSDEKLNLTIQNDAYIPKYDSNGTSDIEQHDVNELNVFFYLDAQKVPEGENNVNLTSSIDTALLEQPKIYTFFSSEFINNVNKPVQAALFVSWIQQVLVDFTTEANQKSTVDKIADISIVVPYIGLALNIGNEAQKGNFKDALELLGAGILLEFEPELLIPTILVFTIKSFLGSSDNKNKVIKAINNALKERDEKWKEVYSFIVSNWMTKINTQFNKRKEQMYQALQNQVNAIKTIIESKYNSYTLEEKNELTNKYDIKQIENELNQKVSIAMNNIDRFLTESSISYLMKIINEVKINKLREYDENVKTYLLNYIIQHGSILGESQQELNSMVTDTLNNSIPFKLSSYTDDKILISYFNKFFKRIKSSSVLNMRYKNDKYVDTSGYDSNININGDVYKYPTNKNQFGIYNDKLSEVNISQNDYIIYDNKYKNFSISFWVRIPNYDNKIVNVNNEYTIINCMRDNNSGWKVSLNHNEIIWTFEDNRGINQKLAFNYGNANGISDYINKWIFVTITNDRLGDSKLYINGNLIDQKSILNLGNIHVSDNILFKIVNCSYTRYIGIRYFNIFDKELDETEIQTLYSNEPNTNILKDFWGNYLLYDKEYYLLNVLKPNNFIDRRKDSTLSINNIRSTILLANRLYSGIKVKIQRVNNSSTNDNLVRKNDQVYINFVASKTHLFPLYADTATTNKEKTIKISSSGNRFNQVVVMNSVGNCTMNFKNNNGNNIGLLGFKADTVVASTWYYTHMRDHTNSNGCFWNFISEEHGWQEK
Outline: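 Compound was preincubated 15 min with 2.5 nM BoNT/E light chain in 20 mM Hepes pH 7.4 with 2 mM DTT (final DMSO ≤1%). Reaction was started with 10 µM SNAP-Etide at 37°C and read as fluorescence (ex 320/em 420 nm). Percent inhibition = [1 − (test initial velocity ÷ mean initial velocity of two DMSO controls)] × 100.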

[3] = target: T2, Botulinum neurotoxin type E (Clostridium botulinum); experiment: (§1) Inhibition of Clostridium botulinum BoNT/E light chain using GFP-tagged VAMP2/SNAP-25 (Ala128 to Gly206 residues) as substrate after 15 mins by GFP based micro plate reader method
Outline: (§2)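 Recombinant BoNT/E light chain (25 nM) in 20 mM Hepes pH 7.4 with 2 mM DTT, preincubated 15 min with compound, then added to streptavidin plates carrying an immobilised biotinylated AviTag–VAMP2/SNAP-25–GFP substrate. GFP release was followed at 37°C (ex 460/em 506 nm). Triplicates over a range of concentrations; IC50 came from a sigmoid fit with Hill slope fixed at 1. The ratio uses the reference inhibitor run under the same conditions.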

[4] = target: T1, Botulinum neurotoxin type A; experiment: Inhibition of protease activity of Clostridium botulinum BoNT/A using N(K)-acetyl)-SNKTRIDEANQRATKML-carboxamide as substrate
[5] = target: T2, Botulinum neurotoxin type E (Clostridium botulinum); experiment: Inhibition of Clostridium botulinum BoNT/E light chain using GFP-tagged VAMP2/SNAP-25 (Ala128 to Gly206 residues) as substrate at 100 uM after 15 mins by GFP based micro plate reader method
Outline: (§3)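 Immobilised biotinylated AviTag–VAMP2/SNAP-25(Ala128–Gly206)–GFP substrate on streptavidin plates. BoNT/E light chain (25 nM) in 20 mM Hepes pH 7.4 with 2 mM DTT was preincubated 15 min with compound before addition to the wells. Liberated GFP was read at 37°C (ex 460/em 506 nm). Percent inhibition at a single concentration, run in triplicate.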

[6] = target: T2, Botulinum neurotoxin type E (Clostridium botulinum); experiment: Inhibition of Clostridium botulinum BoNT/E light chain using GFP-tagged VAMP2/SNAP-25 (Ala128 to Gly206 residues) as substrate at 25 uM after 15 mins by GFP based micro plate reader method; outline: as §3
[7] = target: T2, Botulinum neurotoxin type E (Clostridium botulinum); experiment: Inhibition of Clostridium botulinum BoNT/E light chain using GFP-tagged VAMP2/SNAP-25 (Ala128 to Gly206 residues) as substrate at 12.5 uM after 15 mins by GFP based micro plate reader method; outline: as §3
[8] = target: T3, Botulinum neurotoxin type E (Clostridium botulinum, UniProt Q00496); experiment: as §1; outline: as §2
T3 sequence (Q00496 whole entry): T2 sequence (whole entry)

[9] = target: T2, Botulinum neurotoxin type E (Clostridium botulinum); experiment: Potency index, ratio of IC50 for NSC-77053 to IC50 for test compound for inhibition of Clostridium botulinum BoNT/E light chain using GFP-tagged VAMP2/SNAP-25 (Ala128 to Gly206 residues) as substrate after 15 mins by GFP based micro plate reader method; outline: as §2
[10] = target: T1, Botulinum neurotoxin type A; experiment: Inhibition of Clostridium botulinum BoNT/A light chain

Compound | inhibition [2] | inhibition [3] | also measured
O=C(/C=C/c1ccc(Cl)cc1)NO |  |  | IC50 [1]: 15 µM
CCOc1ccc(OCC)c(NC(=O)CSc2cc(N3CCC(C(=O)NC4CC4)CC3)ncn2)c1 | 25% | inactive | 
H-CRATKML-OH |  |  | Ki [4]: 2000 nM
Cc1cc(C)cc(N(CC(=O)Nc2ccc(C(F)(F)F)cc2)S(=O)(=O)c2c(C)nc(O)nc2O)c1 | 42% | inactive | 
Cc1cccc(NC(=O)[C@@H](CC(C)C)NS(=O)(=O)c2ccc3oc(=O)n(C)c3c2)c1C | 71% |  | inhibition [5]: 84%; inhibition [6]: 58%; inhibition [7]: 46.5%; IC50 [8]: 14.2 µM; Ratio IC50 [9]: 3
N=C(N)NCCC[C@H](NC(=O)[C@@H](N)CCCNC(=N)N)C(=O)NCC(=O)N[C@@H](Cc1ccccc1)C(=O)O (H-RRGF-OH) |  |  | IC50 [10]: 900 nM
CCOc1ccc(NC(=O)CSc2nccn2-c2cccc(C(=O)Nc3ccccc3)c2)cc1 | 40% | inactive | 
Cc1cccc(NC(=O)[C@H](CC(C)C)NS(=O)(=O)c2ccc3oc(=O)n(C)c3c2)c1C |  |  | inhibition [5]: 77.5%; inhibition [6]: 62.5%; inhibition [7]: 52%
CC[C@H](C)[C@H](NS(=O)(=O)c1ccc2oc(=O)n(C)c2c1)C(=O)Nc1cccc(C)c1C |  |  | IC50 [8]: 16 µM
CSCC[C@H](NC(=O)C(CCN)NC(=O)[C@@H](NC(=O)[C@H](Cc1c[nH]c2ccccc12)NC(=O)[C@H](CCCNC(=N)N)NC(=O)C(N)CCNc1ccc([N+](=O)[O-])cc1[N+](=O)[O-])[C@@H](C)O)C(=O)N[C@@H](CC(C)C)C(=O)O (stereo partly specified) (H-[ξDab](Dnp)RWT[ξDab]ML-OH) |  |  | Ki [4]: 41 nM
O=C(O)c1ccccc1C(=O)c1ccc2c(c1)Cc1ccccc1-2 |  |  | IC50 [8]: 48.5 µM
Cc1ccc(NC(=O)N2CC(=O)N(CC(=O)NC[C@H]3CCCO3)c3ccccc32)cc1 | 33% | inactive | 
CC(=O)c1cccc(NC(=O)CSc2nnc(SCC(=O)Nc3cccc(C(C)=O)c3)s2)c1 | 31% | inactive | 
CC(=O)N/C(=C\c1c[nH]c2ccccc12)C(=O)N[C@@H](Cc1c[nH]c2ccccc12)C(=O)O (stereo in doubt) | 52% | inactive | 
COc1ccc(N(CC(=O)Nc2ccc(F)c(Cl)c2)S(=O)(=O)c2c(C)[nH]c(=O)[nH]c2=O)cc1 | 41% | inactive | 
COc1ccc(CNC(=O)C(=O)N[C@@H](C)[C@H](c2cccs2)N2CCN(Cc3ccccc3)CC2)cc1 | 47% | inactive | 

Source: ChEMBL document CHEMBL4431362, “Identification of small molecule inhibitors of botulinum neurotoxin serotype E via footprint similarity” (Bioorg Med Chem, 2016)
